How the values were obtained:
Rattus norvegicus [1] = assay: In vivo evaluation for the percentage decrease in blood pressure at 135 umol/kg administered through oral route in spontaneously hypertensive rats and observed for 12-18 h.; type: functional
Summary of the method: (§1)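 Male spontaneously hypertensive rats, 15 weeks old, dosed by oral gavage at 135 μmol/kg. Blood pressure recorded directly via an indwelling abdominal aortic catheter exteriorized in the intrascapular region. Sampled over 20-s intervals every 5 min for 24 h. Value is the maximum percent fall in systolic pressure from predrug control within the stated period, mean of five rats.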

Oryctolagus cuniculus [2] = organism: Oryctolagus cuniculus; assay: In vitro evaluation for the vasorelaxant effects in circumferential strips of potassium-depolarized rabbit aorta. (IC50 in rabbit aorta strips contracted with KCl; type: functional
Summary of the method: (§2)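 Circumferential strips of rabbit thoracic aorta, contracted by depolarization with 100 mM KCl, then exposed to various concentrations of compound.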

Rattus norvegicus [3] = assay: In vivo evaluation for the percentage decrease in blood pressure at 135 umol/kg administered through oral route in spontaneously hypertensive rats and observed for 0-6 h.; type: functional; summary of the method: as §1
Rattus norvegicus [4] = assay: In vivo evaluation for the percentage decrease in blood pressure at 135 umol/kg administered through oral route in spontaneously hypertensive rats and observed for 6-12 h.; type: functional; summary of the method: as §1
[5] = In Vitro evaluation for the affinity for the diltiazem receptor in isolated guinea pig skeletal muscle microsomal preparations by inhibiting [3H]diltiazem binding; type: microsomes, Cavia porcellus, Muscle tissue
Summary of the method: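 Membranes from male guinea pig (350–450 g) hind-limb muscle, mainly quadriceps and gastrocnemius, in 50 mM Tris-HCl. 125–250 μg protein incubated with [3H]-d-cis-diltiazem and competing drug, 250 μL final, 30 °C for 1 h. Rapid GF/B filtration and scintillation counting. Nonspecific binding defined with 100 μM unlabeled diltiazem. Kd calculated from concentration–response curves for inhibition of specific binding; ±SEM.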

Oryctolagus cuniculus [6] = organism: Oryctolagus cuniculus; assay: Vasorelaxant effects in circumferential strips of potassium-depolarized rabbit aorta. (IC50 in rabbit aorta strips contracted with KCl(95% confidence interval)); type: functional, organism-based; summary of the method: as §2
Oryctolagus cuniculus [7] = organism: Oryctolagus cuniculus; assay: In Vitro evaluation for the vasorelaxant effects in circumferential strips of potassium-depolarized rabbit aorta. (IC50 in rabbit aorta strips contracted with KCl; type: functional; summary of the method: as §2
Rattus norvegicus [8] = assay: In vivo evaluation for the percentage decrease in blood pressure at 270 umol/kg administered through oral route in spontaneously hypertensive rats and observed for 12-18 h; type: functional

| SMILES | Decrease (Rattus norvegicus [1]) | IC50 (Oryctolagus cuniculus [2]; Oryctolagus cuniculus, Aorta) | Decrease (Rattus norvegicus [3]) | Decrease (Rattus norvegicus [4]) | Kd [5] | IC50 (Oryctolagus cuniculus [6]; Oryctolagus cuniculus, Aorta) | IC50 (Oryctolagus cuniculus [2]) | IC50 (Oryctolagus cuniculus [7]) | IC50 (Oryctolagus cuniculus [6]) | Decrease (Rattus norvegicus [8]) |
| --- | --- | --- | --- | --- | --- | --- | --- | --- | --- | --- |
| COc1ccc([C@@H]2Cc3c(cccc3C(F)(F)F)N(CC(=O)O)C(=O)[C@@H]2OC(C)=O)cc1 | 4% | > 3000 nM | 6% | 3% |  |  |  |  |  |  |
| COc1ccc([C@@H]2Cc3cc(OC)ccc3N(CCN(C)C)C(=O)[C@@H]2OC(C)=O)cc1.Cl | 10% |  | 15% | 8% |  |  |  |  |  |  |
| COc1ccc([C@@H]2Sc3ccccc3N(CCN(C)C)C(=O)[C@@H]2OC(C)=O)cc1 (relative stereo) [DILTIAZEM] | 17% |  | 23% | 12% | 200 nM | 210 nM |  |  |  |  |
| COc1ccc([C@@H]2Sc3cc(Cl)ccc3N(CCN(C)C)C(=O)[C@@H]2OC(C)=O)cc1 [CLENTIAZEM] |  |  |  |  | 81 nM |  | 240 nM |  |  |  |
| COc1ccc([C@@H]2Cc3c(cccc3C(F)(F)F)N(CCN(C)C)C(=O)[C@@H]2O)cc1 | 28% |  | 21% | 26% |  | 300 nM |  |  |  |  |
| COc1ccc([C@@H]2Sc3ccccc3N(CCN(C)C)C(=O)[C@@H]2OC(C)=O)cc1 [DILTIAZEM] |  |  |  |  |  |  |  | 1800 nM |  |  |
| COc1ccc([C@@H]2Cc3c(Cl)cccc3N(CCN(C)C)C(=O)[C@@H]2OC(C)=O)cc1 | 11% |  | 9% | 8% |  | 1600 nM |  |  |  |  |
| COc1ccc([C@H]2Cc3c(cccc3C(F)(F)F)N(CCN(C)C)C(=O)[C@H]2OC(C)=O)cc1.Cl (stereo in doubt; 4p) | 7% |  |  | 8% | 1200 nM |  |  |  | 3900 nM |  |
| COc1ccc([C@@H]2Cc3c(cccc3C(F)(F)F)N(CC=O)C(=O)[C@@H]2OC(C)=O)cc1 |  |  |  |  |  |  |  | > 3000 nM |  |  |
| COc1ccc([C@@H]2Cc3ccc(Cl)cc3N(CCN(C)C)C(=O)[C@@H]2OC(C)=O)cc1 | 4% | 7700 nM | 7% | 2% |  |  |  |  |  |  |
| COc1ccc([C@@H]2Cc3c(cccc3C(F)(F)F)N(CCN(C)C)C(=O)[C@@H]2OC(C)=O)cc1.Cl (stereo in doubt) | 30% |  | 31% | 27% | 120 nM | 150 nM |  |  |  |  |
| CNCCN1C(=O)[C@H](O)[C@H](c2ccc(OC)cc2)Cc2c1cccc2C(F)(F)F | 22% | 690 nM | 16% | 20% |  |  |  |  |  |  |
| COc1ccc([C@@H]2Cc3c(cccc3C(F)(F)F)N(C[C@H]3CCCN3)C(=O)[C@@H]2OC(C)=O)cc1 | 26% |  | 21% | 22% |  | 630 nM |  |  |  |  |
| CNCCN1C(=O)[C@H](OC(C)=O)[C@H](c2ccc(OC)cc2)Cc2cc(C(F)(F)F)ccc21 | 31% | 880 nM | 28% | 29% |  |  |  |  |  |  |
| COc1ccc(C2Sc3cc(OC)ccc3N(CCN(C)C)C(=O)C2OC(C)=O)cc1 (stereo not given) |  | 120 nM |  |  | 42 nM |  |  |  |  |  |
| COc1ccc([C@@H]2Cc3c(cccc3C(F)(F)F)N(C[C@@H]3CCCN3C)C(=O)[C@@H]2OC(C)=O)cc1 | 29% | 520 nM | 30% | 29% |  |  |  |  |  |  |
| COc1ccc([C@@H]2Cc3c(cccc3C(F)(F)F)N(C[C@@H]3CCCN3)C(=O)[C@@H]2O)cc1 | 27% |  | 30% | 26% |  |  |  | 95 nM |  |  |
| COc1ccc([C@@H]2Cc3c(cccc3C(F)(F)F)N(C[C@@H]3CCCN3)C(=O)[C@@H]2OC(C)=O)cc1 | 38% |  | 45% | 39% |  |  |  |  |  |  |

| SMILES | Decrease (Rattus norvegicus [1]) | IC50 (Oryctolagus cuniculus [2]; Oryctolagus cuniculus, Aorta) | Decrease (Rattus norvegicus [3]) | Decrease (Rattus norvegicus [4]) | Kd [5] | IC50 (Oryctolagus cuniculus [6]; Oryctolagus cuniculus, Aorta) | IC50 (Oryctolagus cuniculus [2]) | IC50 (Oryctolagus cuniculus [7]) | IC50 (Oryctolagus cuniculus [6]) | Decrease (Rattus norvegicus [8]) |
| --- | --- | --- | --- | --- | --- | --- | --- | --- | --- | --- |
| CNCCN1C(=O)[C@H](O)[C@H](c2ccc(OC)cc2)Cc2cc(C(F)(F)F)ccc21 | 14% | 1900 nM | 14% | 15% |  |  |  |  |  |  |
| COc1ccc([C@H]2Cc3cc(C(F)(F)F)ccc3N(CCN(C)C)C(=O)[C@H]2OC(C)=O)cc1.Cl (stereo in doubt) | 7% |  | 7% | 8% | 6300 nM | > 10000 nM |  |  |  |  |
| COc1ccc([C@@H]2Cc3cc(C(F)(F)F)ccc3N(CCN(C)C)C(=O)[C@@H]2O)cc1.Cl | 14% |  | 8% | 9% |  |  |  |  |  |  |
| COc1ccc([C@@H]2Cc3c(OC)cccc3N(CCN(C)C)C(=O)[C@@H]2OC(C)=O)cc1.Cl | 1% |  | 0% | 0% |  | 2400 nM |  |  |  |  |
| COc1ccc([C@@H]2Cc3c(cccc3C(F)(F)F)N(C[C@H]3CCCN3)C(=O)[C@@H]2O)cc1 | 18% |  | 17% | 18% |  | 890 nM |  |  |  |  |
| COc1ccc([C@@H]2Cc3cc(Cl)ccc3N(CCN(C)C)C(=O)[C@@H]2OC(C)=O)cc1 |  |  | 13% | 14% |  | 1500 nM |  |  |  | 18% |
| COc1ccc([C@@H]2Cc3cc(C(F)(F)F)ccc3N(CCN(C)C)C(=O)[C@@H]2OC(C)=O)cc1.Cl | 18% |  |  | 19% |  |  |  |  |  |  |
| COc1ccc([C@@H]2Cc3cc(C(F)(F)F)ccc3N(CCN(C)C)C(=O)[C@@H]2OC(C)=O)cc1.Cl (stereo in doubt) | 19% |  | 19% | 22% | 180 nM | 1600 nM |  |  |  |  |
| COc1ccc([C@@H]2Cc3c(cccc3C(F)(F)F)N(C[C@H]3CCCN3C)C(=O)[C@@H]2OC(C)=O)cc1 | 18% |  | 20% | 21% |  | 1100 nM |  |  |  |  |
| COc1ccc([C@H]2Cc3cc(Cl)ccc3N(CCN(C)C)C(=O)[C@@H]2OC(C)=O)cc1 | 12% |  | 12% | 12% | 690 nM |  |  |  |  |  |
| COc1ccc([C@H]2Cc3c(cccc3C(F)(F)F)N(CCN(C)C)C(=O)[C@H]2OC(C)=O)cc1.Cl (stereo in doubt; 4n) | 9% |  | 9% | 9% | 2000 nM | 4900 nM |  |  |  |  |
| CNCCN1C(=O)[C@H](OC(C)=O)[C@H](c2ccc(OC)cc2)Cc2c1cccc2C(F)(F)F | 32% |  | 32% | 34% |  | 180 nM |  |  |  |  |
| COc1ccc([C@H]2Cc3c(cccc3C(F)(F)F)N(CCN(C)C)C(=O)[C@@H]2OC(C)=O)cc1.Cl (relative stereo) | 11% | > 10000 nM | 5% | 9% | 3800 nM |  |  |  |  |  |
| COc1ccc([C@@H]2Cc3c(cccc3C(F)(F)F)N(CCO)C(=O)[C@@H]2OC(C)=O)cc1 | 4% |  | 1% | 3% |  |  |  |  |  |  |
| COc1ccc([C@H]2Cc3cc(Cl)ccc3N(CCN(C)C)C(=O)[C@H]2OC(C)=O)cc1 (relative stereo) | 9% |  | 1% | 4% | 8200 nM |  |  |  |  |  |
| COc1ccc([C@@H]2Sc3cc(Cl)ccc3N(CCN(C)C)C(=O)[C@@H]2OC(C)=O)cc1 (relative stereo) [CLENTIAZEM] | 24% |  | 41% | 26% | 95 nM |  |  |  |  |  |
| COc1ccc([C@@H]2Cc3c(cccc3C(F)(F)F)N(CCN(C)C)C(=O)[C@@H]2OC(C)=O)cc1.Cl | 24% | 240 nM | 24% | 26% |  |  |  |  |  |  |
